Screening results: PubChem, several laboratories
PLAP act = PLAP enzyme activators, biochemical, luminescence, HTS. AID 696, 2007. purified PLAP enzyme, luminescent substrate read-out; stronger effect = higher value. activation fold at 20 µM. actives 1.2% (n = 96,000). Alkaline phosphatase, placental type (Homo sapiens), P05187; in the data active = activation fold above about 2
HePTP inhibitor = inhibitors of human HePTP phosphatase, primary screen, biochemical, absorbance, leukemia target; recombinant HePTP phosphatase activity, OD absorbance; inhibition, % at 20 µM; AID 521, 2006; actives 0.64% (n = 110,000); Tyrosine-protein phosphatase non-receptor type 7 (Homo sapiens), P35236; in the data active = inhibition above about 50%;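 note: plate controls were vehicle for no effect and reference inhibitor for full effect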
Target sequence (P35236 whole entry, looked up): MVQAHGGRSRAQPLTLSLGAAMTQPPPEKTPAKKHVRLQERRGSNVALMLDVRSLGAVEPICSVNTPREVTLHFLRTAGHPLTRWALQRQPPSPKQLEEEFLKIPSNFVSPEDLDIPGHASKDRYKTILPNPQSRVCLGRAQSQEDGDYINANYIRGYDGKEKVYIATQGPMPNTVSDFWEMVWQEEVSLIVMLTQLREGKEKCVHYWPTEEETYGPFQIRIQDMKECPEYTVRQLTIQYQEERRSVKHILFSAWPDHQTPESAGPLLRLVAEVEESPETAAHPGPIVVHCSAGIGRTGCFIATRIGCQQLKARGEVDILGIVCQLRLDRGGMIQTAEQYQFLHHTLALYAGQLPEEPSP
PostGolgi ctrl = growth inhibition of yeast control strain, primary screen, counter-screen for post-Golgi transport modulator project. inhibition, % at 10 µM. efflux-deficient yeast background strain, growth absorbance A615, 16 h. actives 5% (n = 98,000)
PostGolgi yeast = phenotypic screen on post-Golgi transport, primary screen. inhibition, % at 10 µM. AID 739, 2007. actives 0.9% (n = 98,000). post-Golgi transport phenotypic cell assay;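 note: yeast cells grown in 1536-well plates; yeast grown about 18 h at 30C before absorbance read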
tolC growth inh = growth inhibitors of E. coli tolC mutant, primary screen, strain BW25113 ΔtolC::kan, 384-well; OD615; growth inhibition, % at 10 µM (by protocol); actives 2.2% (n = 65,000); AID 573, 2007;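 active = growth inhibition at or above a cutoff equal to the mean over every tested compound plus 3 SD, cut at about 60% in these data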;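 note: growth measured after 20 h incubation at 37 °C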
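Test system: E. coli BW25113 ΔtolC::kan bacteria; incubation: 37 °C, 20 h exposure; medium: LB broth supplemented with 50 µg/mL kanamycin; read-out basis: percent growth inhibition; signal: A615 absorbance measurement; compound: 10 µM final, single dose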
Ecoli WT expand = growth inhibitors of wild-type E. coli, primary screen, strain BW25113, expanded library, OD600; growth inhibition, % at 100 µM; actives 0.15% (n = 98,000); OD600 absorbance;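 active = growth inhibition above about 50% at one test dose, limit read from the data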;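 note: growth measured after 20 h incubation at 37 °C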
Starred values were filed as active, the others as inactive. Most compounds without a hit are left out; they make up all but 5.4% or so of the library. Cut-off read from the data, not from the text of the source, unless noted: active = inhibition above about 30%; inactive = the rest.

Screening Cn1nc(-c2ccc(Cl)cc2)c2cc(C(=O)N3CCN(c4ccccc4)CC3)sc21 returned PLAP act 1.3, HePTP inhibitor -5, PostGolgi ctrl 7, PostGolgi yeast -4, tolC growth inh 23 and Ecoli WT expand -8.
`O=C1NC(=Nc2ccc(F)cc2)S/C1=C/c1ccccc1F` gave HePTP inhibitor 1.
`COc1ccc(NC2CC(O)C(CO)O2)c([N+](=O)[O-])c1` (stereo not given) gave HePTP inhibitor 4.
COCc1nnc(NC(=O)c2sc3ccccc3c2Cl)s1 was read as PLAP act 1.3, HePTP inhibitor 6, PostGolgi ctrl 30*, PostGolgi yeast -3, tolC growth inh 47 and Ecoli WT expand -7.
Screening COc1cccc(OC)c1C(=O)Nc1ccccc1C(F)(F)F returned HePTP inhibitor -8.
For Oc1ccc(Br)cc1/C=N\N1CCN(c2ccccc2)CC1 the results were HePTP inhibitor 2.
`O=C(C1CCCN(S(=O)(=O)c2ccccc2)C1)N1CCCc2ccccc21` (stereo not given) gave HePTP inhibitor -2, PostGolgi ctrl 36*, PostGolgi yeast -1, tolC growth inh 3 and Ecoli WT expand -6.
Screening CC(=O)Nc1nc2ccccc2n1CCOc1ccccc1 returned PLAP act 1.4, HePTP inhibitor 7, PostGolgi ctrl 3, PostGolgi yeast 2, tolC growth inh 24 and Ecoli WT expand 0.
`O=C(CCc1ccccc1O)N/N=C/c1cc([N+](=O)[O-])ccc1N1CCOCC1` gave HePTP inhibitor -4.
Screening CCc1cc2cc(C)c(C)cc2nc1SCC(=O)NNC(=O)c1ccco1 returned PLAP act 0.9, PostGolgi ctrl 2, PostGolgi yeast 1 and Ecoli WT expand -12.
`COC(=O)c1cc(CN2CCN(c3ccccc3C)CC2)ccc1O` gave PLAP act 1.6, PostGolgi ctrl 33*, PostGolgi yeast -1 and Ecoli WT expand 3.
Screening COc1ccc2cc(CCNC(=O)C3CC3)c(=O)[nH]c2c1 returned PLAP act 1, HePTP inhibitor 1, PostGolgi ctrl 4, PostGolgi yeast 5, tolC growth inh -12 and Ecoli WT expand -8.
CN(C)S(=O)(=O)Oc1ccsc1C(=O)Nc1ccc(Cl)c(Cl)c1 was read as PLAP act 0.9, PostGolgi ctrl 45*, PostGolgi yeast -3 and Ecoli WT expand -11.
`CC(=O)N[C@H]1C[C@@H]1c1ccccc1` gave PLAP act 0.9, HePTP inhibitor -8, PostGolgi ctrl -6, PostGolgi yeast -1, tolC growth inh 10 and Ecoli WT expand 9.
Cc1noc(C)c1S(=O)(=O)Nc1ccc(C(=O)N2CCCCC2)cc1 was read as PLAP act 1.3, PostGolgi ctrl -3, PostGolgi yeast 17 and Ecoli WT expand -5.
Cc1c([N+](=O)[O-])c(C(=O)N2CCCC2)nn1C was read as PLAP act 0.8, PostGolgi ctrl 42*, PostGolgi yeast -3 and Ecoli WT expand 5.
Screening O=C1CSC(c2cn(-c3ccccc3)nc2-c2cc3ccccc3o2)N1Cc1ccccc1 (stereo not given) returned PLAP act 1.2, PostGolgi ctrl 11, PostGolgi yeast 4 and Ecoli WT expand -12.
O=C(Nc1nc(-c2ccccc2)cs1)C1CCCCN1S(=O)(=O)c1ccccc1 (stereo not given) was read as PLAP act 0.9, HePTP inhibitor -3, PostGolgi ctrl 35*, PostGolgi yeast -7, tolC growth inh 21 and Ecoli WT expand -9.
`c1ccc(N2CCN(c3nnc(Cc4cccnc4)c4ccccc34)CC2)nc1` gave PLAP act 1.3, HePTP inhibitor 6, PostGolgi ctrl 25, PostGolgi yeast 0, tolC growth inh 8 and Ecoli WT expand 10.
Screening Cc1cccc(OCC(=O)NNC(=O)c2ccccc2C)c1 returned HePTP inhibitor 1.
For COc1ccc(NS(=O)(=O)c2cc(C)ccc2NC(=O)c2cc(C)oc2C)cc1 the results were PLAP act 1.2, HePTP inhibitor 4, PostGolgi ctrl 0, PostGolgi yeast 13, tolC growth inh 87* and Ecoli WT expand 1.
Screening COc1ccc(/C=C2\SC(=O)N(CCC(=O)Nc3cccc(C)c3)C2=O)cc1OC returned HePTP inhibitor -1.
`COc1cc(/C=N/Nc2ccc([N+](=O)[O-])cc2)ccc1OC(C)=O` gave HePTP inhibitor 10.
Screening COc1ccccc1OCCCCN1CCN(c2ccccc2OC)CC1 returned PLAP act 2.2*, PostGolgi ctrl 4, PostGolgi yeast -2 and Ecoli WT expand 1.
`CCc1ccc(C(=O)/C=C/c2ccc(-c3ccc([N+](=O)[O-])cc3)o2)cc1` gave HePTP inhibitor 7.
COc1ccc(CSC(=N)N)cc1[N+](=O)[O-] was read as PLAP act 2.7*, PostGolgi ctrl 5, PostGolgi yeast 4 and Ecoli WT expand 6.
`CCn1c(-c2ccc3[nH]c(C)c(C)c3c2)n[nH]c1=S` gave PLAP act 2.1*, HePTP inhibitor 6, PostGolgi ctrl 4, PostGolgi yeast -5, tolC growth inh 9 and Ecoli WT expand 1.
Screening CCCCCSc1nnc(-c2cc(Br)ccc2N)c(=O)[nH]1 returned PLAP act 1.1, HePTP inhibitor 4, PostGolgi ctrl 11, PostGolgi yeast 1, tolC growth inh 100* and Ecoli WT expand 5.
`Cc1ccc(C(=O)N(Cc2nc(-c3ccc(C)cc3)no2)C(C)C)cc1` gave PLAP act 0.9, HePTP inhibitor -2, PostGolgi ctrl 8, PostGolgi yeast 0, tolC growth inh -2 and Ecoli WT expand -5.
For CC(C)(C)c1ccc(C(=O)NNC(=O)Cc2cccc3ccccc23)cc1 the results were PLAP act 1.1, PostGolgi ctrl 40*, PostGolgi yeast -1 and Ecoli WT expand 8.
O=C(NC1CCS(=O)(=O)C1)/C(=C\c1ccccc1)NC(=O)c1ccc([N+](=O)[O-])cc1 (stereo not given) was read as HePTP inhibitor -11.
`CCOC(=O)c1sc(N/N=C/c2cccc(C)c2)nc1C` gave PLAP act 1.2, PostGolgi ctrl 38*, PostGolgi yeast 2 and Ecoli WT expand -13.
`COc1ccc(S(=O)(=O)Cc2ccc(C(=O)N3CCN(c4cccc(C)c4C)CC3)o2)cc1` gave PLAP act 1.4, HePTP inhibitor -4, PostGolgi ctrl 35*, PostGolgi yeast 1, tolC growth inh 21 and Ecoli WT expand -5.
Screening c1ccc2c(c1)ncn2CCCOc1ccc2c(c1)CCC2 returned PLAP act 1.3, PostGolgi ctrl 34*, PostGolgi yeast -1 and Ecoli WT expand 10.
`O=C(NC(C(=O)c1ccccc1)n1ccc(=O)[nH]c1=O)c1ccccc1` (stereo not given) gave PLAP act 1.2, HePTP inhibitor -6, PostGolgi ctrl 30*, PostGolgi yeast 14, tolC growth inh -10 and Ecoli WT expand 3.
Cc1ccc(N2C(=O)S/C(=C\c3ccc(F)cc3)C2=O)cc1 was read as HePTP inhibitor -5.
